# SMARCA2 act – SMARCA2 function activation, primary screen; MG213 cells, MMTV-luciferase reporter, dexamethasone, overnight; activation, % at 9.1 µM; 370,000 compounds, 1% hits; in the data active = activation above about 7.8%
# ASAP1 inh – blocks human ASAP1-stimulated Arf1 GTP hydrolysis; 360,000 compounds, 0.19% hits; Q9ULH1; GDP FP detection; inhibition, % at 16.5 µM; in the data active = inhibition above about 25%
# Target sequence (Q9ULH1 325-724 limits assumed): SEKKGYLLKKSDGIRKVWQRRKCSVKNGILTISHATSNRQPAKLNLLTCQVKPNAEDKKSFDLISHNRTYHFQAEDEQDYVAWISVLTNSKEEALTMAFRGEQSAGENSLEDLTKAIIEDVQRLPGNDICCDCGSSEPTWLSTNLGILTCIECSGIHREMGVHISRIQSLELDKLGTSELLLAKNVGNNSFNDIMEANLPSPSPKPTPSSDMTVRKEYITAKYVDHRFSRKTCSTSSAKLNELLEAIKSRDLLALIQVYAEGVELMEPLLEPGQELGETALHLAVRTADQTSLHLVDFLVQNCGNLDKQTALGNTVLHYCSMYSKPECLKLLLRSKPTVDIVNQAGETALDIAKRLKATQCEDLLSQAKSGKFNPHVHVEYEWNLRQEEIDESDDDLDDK
# ARFGAP1 inhibitor – inhibits rat ARF GTPase activating protein 1; Arfgap1-stimulated ARF1 GTP hydrolysis, GDP FP detection; inhibition, % at 16.5 µM; Q62848; 360,000 compounds, 0.26% hits;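 active = inhibition above a per-plate limit, mean inhibition of low control wells plus 3 SD, cut at about 25% in these data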
# Target sequence (Q62848 1-136 limits assumed): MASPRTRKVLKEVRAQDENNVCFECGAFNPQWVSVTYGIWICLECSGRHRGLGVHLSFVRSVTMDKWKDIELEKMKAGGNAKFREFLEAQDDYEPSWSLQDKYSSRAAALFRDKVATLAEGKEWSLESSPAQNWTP
#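 Material: rat Arfgap1 catalytic domain, aa 1-136; also added: human ARF1(Δ1-17)-GTP substrate; compound dosing: one concentration, 16.5 µM, DMSO 1.26%; incubation: GTP hydrolysis reaction 2 h at 25 °C; measured by: Tracer-displacement fluorescence polarization with EDTA stop, 620/688 nm; evaluation: % inhibition from polarization; repeats: one replicate per compound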
# esBAF inh – SWI/SNF esBAF complex inhibition | 350,000 compounds, 2% hits | reporter increase, % at 12.5 µM | AID 602393 | mouse ES cells, Bmi1-luciferase knock-in reporter, 24 h; 100% = twice the neutral-well signal; in the data active = activation above about 40%;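 also: a rise in the Bmi1 reporter signal indicates esBAF inhibition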
# Hits are given with their value; . = inactive; / = not tested or not shown. Hits are enriched below; roughly 2.6% of the tested compounds scored in any of these assays.
SMILES,SMARCA2 act,ASAP1 inh,ARFGAP1 inhibitor,esBAF inh
O=C(Nc1cccc(Cl)c1)OCCOc1ccccc1,.,.,.,61
COc1ccc(Oc2ncnc3sccc23)cc1,.,.,.,45.1
NC(=O)c1ccsc1NC(=O)c1ccc(S(=O)(=O)N2CCCCC2)cc1,.,.,.,100
COc1ccc(-c2cn3ccccc3n2)cc1[N+](=O)[O-],.,.,.,/
Cc1cccc(Nc2nc(-c3ccc(O)cc3O)cs2)n1,.,.,.,45
Cc1ccc(NC(=O)c2cccnc2)cc1C,.,.,.,49.3
O=C(Nc1ccc(Br)cc1)NC1CCCCCCC1,.,.,.,/
C[C@@H]1CN([C@@H](C)CO)C(=O)c2cc(NC(=O)CCC(F)(F)F)ccc2O[C@@H](C)CCCCO[C@@H]1CN(C)S(=O)(=O)c1ccc(F)cc1,/,/,/,.
CCOC(=O)N/N=C/C(Cl)=C/c1ccccc1,.,.,.,56
O=C(C[C@@H]1C=C[C@@H](NS(=O)(=O)c2ccccc2)[C@H](CO)O1)NCc1ccccc1F,/,/,/,.
CCCNC(=O)N1[C@H](CO)[C@@H](c2ccccc2)[C@H]1CNC(=O)c1ccc(F)cc1,/,/,/,.
O=C(O)C[C@@H]1C[C@H]2c3cc(NS(=O)(=O)c4ccc(F)cc4)ccc3O[C@H]2[C@@H](CO)O1,/,/,/,.
CCC1(C(N)=O)CC2C=CC1C2 (configuration not stated),.,.,.,.
COc1ccc(CNC(=O)Cn2cccc2C(=O)c2ccccc2)cc1,.,.,.,53.0
COc1cc(-c2cc3nc(NC4CCCCC4)ccn3n2)cc(OC)c1OC,.,.,.,.
C[C@@H]1CCCCO[C@H](CN(C)C(=O)NC2CCCCC2)[C@H](C)CN([C@@H](C)CO)C(=O)c2cc(NS(=O)(=O)c3ccccc3)ccc2O1,/,/,/,.
CCN1[C@@H]2c3ccc(-c4ccncc4)c(=O)n3C[C@@H]2[C@@H](CO)[C@@H]1C(=O)NCCc1cn(C)cn1,/,/,/,.
CC(=O)Nc1ccc2nc(-c3cccn3C)[nH]c2c1,.,.,.,51
Oc1cc(NCc2cccnc2)ccc1-c1nc2ccccc2o1,.,.,.,77.6
Cc1occc1C(=O)N/N=C/C=C/c1ccccc1,7.9,.,.,/
COc1cc(CNc2ccc3[nH]c(=O)[nH]c3c2)ccc1OCc1ccccc1C,.,.,.,47.4
COc1ccccc1-c1ccc(Nc2cccc(C(C)=O)c2)nn1,.,.,.,51
COc1cccc(S(=O)(=O)N(C)C[C@H]2OCc3ccccc3-c3ccccc3C(=O)N([C@H](C)CO)C[C@@H]2C)c1,/,/,/,.
C=CCSc1n[nH]c(-c2ccc(OC)cc2)n1,.,.,.,53.5
COc1ccc(CNC(=O)c2ccc3ccccc3n2)cc1,.,.,.,82.5
SMILES,SMARCA2 act,ASAP1 inh,ARFGAP1 inhibitor,esBAF inh
COCCCn1c(SCC(=O)Nc2ccc(C(C)=O)cc2)nc2ccccc2c1=O,.,.,.,65.7
CC(C)NC(=O)N(C)C[C@H]1Oc2cc(C#CCN(C)C)ccc2S(=O)(=O)N([C@@H](C)CO)C[C@H]1C,/,/,/,.
O=C(NC(=S)NCc1ccccc1)c1ccc(Br)o1,.,.,.,.
N#Cc1ccsc1NC(=O)c1ccc2ncsc2c1,.,.,.,71
C[C@@H]1CN([C@H](C)CO)C(=O)c2cc(C#C[C@@H](C)O)cnc2O[C@@H]1CN(C)Cc1ccccn1,/,/,/,.
COCCNc1oc(-c2ccccc2Cl)nc1C#N,.,.,.,55
Brc1ccc(-c2nnc(-c3ccco3)o2)cc1,.,.,.,59.5
CNC[C@H]1Oc2c(NC(=O)Nc3ccc(F)cc3)cccc2C(=O)N([C@H](C)CO)C[C@H]1C,/,/,/,.
O=C(NCC(=O)N1CCC(Cc2ccccc2)CC1)c1ccccc1F,.,.,.,53
Cc1ccc(NC(=O)c2ccc(OC(=O)c3ccco3)cc2)cc1,.,.,.,54
O=C(CSc1nnc(C2CC2)n1C1CC1)c1ccc(Br)s1,.,.,.,56
COc1ccc(NC(=O)Nc2ccc3c(c2)[C@H]2C[C@H](CC(=O)N4CCCCC4)O[C@H](CO)[C@H]2O3)cc1,/,/,/,.
Cc1ccc(S(=O)(=O)Nc2cccc(-c3ccc(N4CCCCCC4)nn3)c2)cc1C,.,.,.,46.3
Cc1ccc2nc(C)/c(=N\O)c(C)nc2c1,.,.,.,55
Nc1ccc(-c2nc3ncccc3o2)c(O)c1,.,.,.,57
C[C@H](CO)N1C[C@H](C)[C@@H](CN(C)S(C)(=O)=O)OCCCC[C@H](C)Oc2ccc(NS(=O)(=O)c3ccccc3)cc2C1=O,/,/,/,.
CN1C(=O)c2cc(NC(=O)NCc3ccccc3)ccc2OC[C@@H]2O[C@@H](CC(=O)NCC3CCCCC3)CC[C@H]21,/,/,/,.
COC(=O)c1sc2ccccc2c1N,.,.,.,.
Cc1ccc(SC[C@H](CC(C)C)N2CCN(C)CCC2=O)cc1,.,.,.,57.9
CCOc1ccc(C(=O)Nc2ncccc2Cl)cc1,.,.,.,65.9
COc1ccc(NC(=O)c2ccccc2O)c(OC)c1,.,.,.,52.7
COc1cccc(Nc2ncnc3sc(C)cc23)c1,.,.,.,65.8
O=C(NC(=S)Nc1ccccn1)c1ccc([N+](=O)[O-])cc1,.,.,.,76.6
CO[C@H]1CC[C@H]2CCN(C)C(=O)CCCN(C)C(=O)c3cccc(C#N)c3OC[C@H]1O2,/,/,/,.
CCOc1ccc(-c2cnc3cccnn23)cc1,.,.,.,.
SMILES,SMARCA2 act,ASAP1 inh,ARFGAP1 inhibitor,esBAF inh
C/C(=N\OC(=O)c1cccc(C(F)(F)F)c1)c1sc(-c2ccccc2)nc1C,.,.,.,76.9
CCc1nnc(NC(=O)C23CC4CC(CC(C4)C2)C3)s1,.,.,.,56
O=C(Nc1nccs1)c1ccc(Cl)c(S(=O)(=O)N2CCCCC2)c1,.,.,.,42
C[C@@H]1CN([C@H](C)CO)C(=O)c2cc(NS(C)(=O)=O)ccc2O[C@H]1CN(C)C(=O)Nc1ccc(C(F)(F)F)cc1,/,/,/,.
CCNC(=O)C[C@@H]1CC[C@H](NS(=O)(=O)c2ccc(C)cc2)[C@@H](CO)O1,/,/,/,.
O=C(N/N=C/c1cccc([N+](=O)[O-])c1)C1CC1c1ccccc1 (configuration not stated),9.1,.,.,.
CN(C)c1cccc(C(=O)NCC(c2ccco2)N(C)C)c1 (configuration not stated),.,.,.,40.3
O=c1oc2cc(OCc3ccc(F)cc3F)ccc2cc1-c1ccccn1,.,.,.,45.3
O=C(NCC(=O)N1CCCC1)c1ccccc1F,.,.,.,48
O=C(C[C@@H]1C[C@H]2c3cc(NC(=O)C4CCOCC4)ccc3O[C@H]2[C@@H](CO)O1)NCc1cc(F)ccc1F,/,/,/,.
C[C@H](CO)N1C[C@H](C)[C@@H](CN(C)C(=O)CN(C)C)Oc2ncc(C3=CCCC3)cc2C1=O,/,/,/,.
O=C(C[C@@H]1CC[C@H]2[C@@H](COC[C@@H](O)CN2Cc2cccc(C(F)(F)F)c2)O1)NCCc1ccncc1,/,/,/,.
CCCN(C)C[C@@H]1Oc2cc(-c3ccc(C#N)cc3)ccc2S(=O)(=O)N([C@H](C)CO)C[C@@H]1C,/,/,/,.

# Compound activity: PubChem BioAssay, several laboratories
